The text below walks through data of ChEMBL document CHEMBL3593206, “SAR Studies of Exosite-Binding Substrate-Selective Inhibitors of A Disintegrin And Metalloprotease 17 (ADAM17) and Application as Selective in Vitro Probes” (J Med Chem, 2015).

Structures are written as SMILES. pIC50: −log10 of the molar value. The source made the active and inactive calls. No cut-off for these calls is given here.

Series [1] has as its target T1, Disintegrin and metalloproteinase domain-containing protein 17 (Homo sapiens, UniProt P78536). The experiment in a line: Inhibition of ADAM17 in human THP1 cells assessed as inhibition of LPS-stimulated TNFalpha cleavage after 1 hr by AlphaScreen assay. In kind it is cell-based, THP-1. In short, it runs like this:
(§1)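 THP-1 cells grown in RPMI 1640 with 10% FBS and 0.05 mM 2-mercaptoethanol; 3000 cells per well. Compound given in 3% DMSO for 1 h, then LPS added (1 μg/mL final) and cells incubated overnight at 37 °C. TNFα detected by AlphaScreen using anti-TNFα acceptor beads and streptavidin donor beads, each step 1 h in the dark at RT.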
Background: In Alpha technology, singlet oxygen from a donor bead excites a nearby acceptor bead.

Series [2] has as its target T1, Disintegrin and metalloproteinase domain-containing protein 17. In words: Inhibition of ADAM17 in human SW480 cells assessed as inhibition of PMA-stimulated wild type PTK7 shedding at 25 to 100 uM after 16 hrs by Western blot analysis. The format is cell-based. The method in brief: (§2)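 PTK7 shedding tested at 25, 50 and 100 μM in PMA-stimulated cells. HT1080 fibrosarcoma cells carried the L622D PTK7 mutant uncleavable by MT1-MMP; SW480 colorectal cells expressed wild-type PTK7 endogenously. Soluble PTK7 was detected.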
A general note: In western blotting, separated proteins are transferred to a membrane and probed.

In series [3] the target is T2, Disintegrin and metalloproteinase domain-containing protein 10 (Homo sapiens) (UniProt O14672).
T2 sequence (whole entry): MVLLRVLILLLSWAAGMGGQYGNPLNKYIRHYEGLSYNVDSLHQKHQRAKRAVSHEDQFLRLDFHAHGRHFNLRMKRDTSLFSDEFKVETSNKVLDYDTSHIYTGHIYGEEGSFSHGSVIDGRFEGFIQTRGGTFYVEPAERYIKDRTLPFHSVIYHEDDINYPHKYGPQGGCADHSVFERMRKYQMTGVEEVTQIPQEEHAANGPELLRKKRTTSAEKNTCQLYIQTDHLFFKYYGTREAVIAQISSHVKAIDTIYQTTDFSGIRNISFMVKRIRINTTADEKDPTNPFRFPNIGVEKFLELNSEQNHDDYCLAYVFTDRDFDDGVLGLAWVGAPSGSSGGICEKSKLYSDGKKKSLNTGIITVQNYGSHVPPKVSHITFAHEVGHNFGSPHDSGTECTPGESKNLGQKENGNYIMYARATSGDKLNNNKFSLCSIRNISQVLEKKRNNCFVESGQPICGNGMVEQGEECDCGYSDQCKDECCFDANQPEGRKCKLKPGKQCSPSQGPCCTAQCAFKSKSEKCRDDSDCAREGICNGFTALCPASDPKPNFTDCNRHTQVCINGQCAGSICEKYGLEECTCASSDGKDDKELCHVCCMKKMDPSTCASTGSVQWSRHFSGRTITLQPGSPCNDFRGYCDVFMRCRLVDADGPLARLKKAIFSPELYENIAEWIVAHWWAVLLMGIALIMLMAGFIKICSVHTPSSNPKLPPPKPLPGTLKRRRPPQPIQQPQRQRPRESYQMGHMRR
The experiment in a line: Inhibition of ADAM10 (unknown origin) at 100 uM preincubated for 30 mins followed by substrate addition measured every 30 mins for 2 hrs by fluorescence assay relative to control. The method in brief:
(§3)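 Enzyme at 30 nM (3× solution) in 10 mM Hepes, 0.001% Brij-35, pH 7.5. Inhibitor series of 10 points, 1:3, from 300 μM, preincubated 30 min at RT. Glycosylated substrate added from a 30 μM 3× solution. Fluorescence (ex 360/em 460 nm) read every 30 min for 2 h. Inhibition taken from hydrolysis rates against substrate-only and substrate-plus-enzyme wells.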

In series [4] the target is T1, Disintegrin and metalloproteinase domain-containing protein 17. In words: Inhibition of ADAM17 in human HT1080 cells assessed as inhibition of PMA-stimulated PTK7 L622D mutant shedding at 25 to 100 uM after 16 hrs by Western blot analysis. The format is cell-based. The note with it: HT-1080. In short, it runs like this: as §2
Series [5] has the same target. In words: Inhibition of ADAM17 (unknown origin) preincubated for 30 mins followed by substrate addition measured every 30 mins for 2 hrs by fluorescence assay. In short, it runs like this: as §3
Series [6] has as its target T3, Disintegrin and metalloproteinase domain-containing protein 10 (Homo sapiens, UniProt O14672).
T3 sequence (O14672 whole entry): T2 sequence (whole entry)
In words: Inhibition of ADAM10 (unknown origin) preincubated for 30 mins followed by substrate addition measured every 30 mins for 2 hrs by fluorescence assay. The method in brief: as §3

Series [7] concerns the target T1, Disintegrin and metalloproteinase domain-containing protein 17. In words: Inhibition of ADAM17 in human EAhy926 cells assessed as inhibition of neprilysin shedding at 15 uM relative to control. The format is cell-based.
Series [8] in a line: Cytotoxicity against CHOK1 cells assessed as inhibition of cell viability up to 33 uM after 72 hrs by CellTiter-Glo assay. In kind it is cell-based, Cricetulus griseus. The note with it: chinese hamster, cho-k1, 72 h. A general note: Cellular ATP, detected with luciferase, serves as a proxy for viable cell number.
Series [9] addresses T4, Matrix metalloproteinase-14 (Homo sapiens, UniProt P50281). In words: Inhibition of MMP14 (unknown origin) using Mca-KLPGL-Dnp-AR as substrate preincubated for 30 mins followed by substrate addition measured after 1 hr by fluorescence assay. In short, it runs like this: (§4)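 Inhibitor as 10-point 1:3 dilutions from 300 μM, 30 min at RT. Substrate added from a 30 μM 3× solution. Single fluorescence read (ex 324/em 393 nm) after 1 h at RT.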

Series [10] has as its target T5, 72 kDa type IV collagenase (Homo sapiens, UniProt P08253). The experiment in a line: Inhibition of MMP2 (unknown origin) using Mca-KLPGL-Dnp-AR as substrate preincubated for 30 mins followed by substrate addition measured after 1 hr by fluorescence assay. The method in brief: as §4
Target sequence in this assay (P08253 whole entry): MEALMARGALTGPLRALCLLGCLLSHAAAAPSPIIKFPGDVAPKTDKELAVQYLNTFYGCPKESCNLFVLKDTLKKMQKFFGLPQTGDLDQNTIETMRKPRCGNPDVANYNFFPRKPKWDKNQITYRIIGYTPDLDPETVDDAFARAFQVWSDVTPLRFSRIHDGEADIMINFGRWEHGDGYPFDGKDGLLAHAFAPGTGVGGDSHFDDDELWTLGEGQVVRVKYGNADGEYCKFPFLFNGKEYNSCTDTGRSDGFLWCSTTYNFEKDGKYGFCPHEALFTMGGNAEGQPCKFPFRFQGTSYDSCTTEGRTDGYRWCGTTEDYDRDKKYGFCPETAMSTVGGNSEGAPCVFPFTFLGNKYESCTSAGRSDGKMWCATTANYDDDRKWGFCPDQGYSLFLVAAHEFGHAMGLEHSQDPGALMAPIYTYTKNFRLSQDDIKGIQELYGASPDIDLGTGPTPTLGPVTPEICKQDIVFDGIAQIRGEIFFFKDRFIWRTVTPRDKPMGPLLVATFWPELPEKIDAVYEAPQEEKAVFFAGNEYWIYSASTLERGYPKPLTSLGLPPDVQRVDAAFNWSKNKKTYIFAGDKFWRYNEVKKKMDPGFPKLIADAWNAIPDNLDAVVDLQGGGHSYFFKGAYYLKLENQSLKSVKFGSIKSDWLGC
Series [11] addresses T5, 72 kDa type IV collagenase. In words: Inhibition of MMP2 (unknown origin) using Mca-KLPGL-Dnp-AR as substrate at 100 uM preincubated for 30 mins followed by substrate addition measured after 1 hr by fluorescence assay relative to control. In short, it runs like this: as §4
Target sequence in this assay (P08253 110-660 limits assumed): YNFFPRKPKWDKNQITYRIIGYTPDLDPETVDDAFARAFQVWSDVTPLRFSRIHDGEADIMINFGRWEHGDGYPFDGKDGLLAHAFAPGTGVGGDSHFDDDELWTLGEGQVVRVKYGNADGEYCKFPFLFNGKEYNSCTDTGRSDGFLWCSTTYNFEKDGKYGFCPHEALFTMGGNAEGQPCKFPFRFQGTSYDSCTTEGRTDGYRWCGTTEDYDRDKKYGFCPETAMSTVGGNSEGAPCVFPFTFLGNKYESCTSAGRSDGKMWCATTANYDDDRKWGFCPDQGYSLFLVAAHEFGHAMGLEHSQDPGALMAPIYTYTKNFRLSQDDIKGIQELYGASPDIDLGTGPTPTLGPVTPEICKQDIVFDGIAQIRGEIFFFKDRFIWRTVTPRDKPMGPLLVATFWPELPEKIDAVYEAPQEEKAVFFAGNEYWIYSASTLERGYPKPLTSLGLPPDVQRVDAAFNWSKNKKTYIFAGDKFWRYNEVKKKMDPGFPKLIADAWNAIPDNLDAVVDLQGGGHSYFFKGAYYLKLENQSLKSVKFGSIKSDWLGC
For series [12], the target named is T6, Neutrophil collagenase (Homo sapiens, UniProt P22894). In words: Inhibition of MMP8 (unknown origin) using Mca-KLPGL-Dnp-AR as substrate preincubated for 30 mins followed by substrate addition measured after 1 hr by fluorescence assay. The method in brief:
as §4
Target sequence in this assay (P22894 whole entry): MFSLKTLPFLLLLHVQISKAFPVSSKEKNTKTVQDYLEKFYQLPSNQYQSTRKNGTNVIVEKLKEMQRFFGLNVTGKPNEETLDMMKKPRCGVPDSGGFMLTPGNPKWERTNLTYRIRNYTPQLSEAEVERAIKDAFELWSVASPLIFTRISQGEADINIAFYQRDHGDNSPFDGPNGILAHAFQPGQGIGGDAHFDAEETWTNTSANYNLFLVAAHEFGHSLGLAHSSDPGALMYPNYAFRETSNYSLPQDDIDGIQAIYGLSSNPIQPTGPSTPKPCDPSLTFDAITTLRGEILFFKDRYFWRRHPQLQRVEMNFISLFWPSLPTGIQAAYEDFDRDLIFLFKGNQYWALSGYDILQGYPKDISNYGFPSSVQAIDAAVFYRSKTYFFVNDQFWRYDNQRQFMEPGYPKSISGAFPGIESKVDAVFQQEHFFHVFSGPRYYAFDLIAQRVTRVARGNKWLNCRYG

In series [13] the target is T1, Disintegrin and metalloproteinase domain-containing protein 17. The experiment in a line: Inhibition of ADAM17 in human THP1 cells assessed as inhibition of LPS-stimulated TNFalpha cleavage at 25 uM after 1 hr by AlphaScreen assay relative to control. In kind it is cell-based. The note with it: THP-1. The method in brief:
as §1

A further series concerns A549. In words: Cytotoxicity against human A549 cells assessed as inhibition of cell viability up to 33 uM after 72 hrs by CellTiter-Glo assay. The format is cell-based. The note with it: a549, 72 h.
For series [14], the target named is T7, Matrix metalloproteinase-9 (Homo sapiens, UniProt P14780). The experiment in a line: Inhibition of MMP9 (unknown origin) using Mca-KLPGL-Dnp-AR as substrate at 100 uM preincubated for 30 mins followed by substrate addition measured after 1 hr by fluorescence assay relative to control. In short, it runs like this:
as §4

The target in series [15] is T6, Neutrophil collagenase. In words: Inhibition of MMP8 (unknown origin) using Mca-KLPGL-Dnp-AR as substrate at 100 uM preincubated for 30 mins followed by substrate addition measured after 1 hr by fluorescence assay relative to control. In short, it runs like this:
as §4
Target sequence in this assay (P22894 101-467 limits assumed): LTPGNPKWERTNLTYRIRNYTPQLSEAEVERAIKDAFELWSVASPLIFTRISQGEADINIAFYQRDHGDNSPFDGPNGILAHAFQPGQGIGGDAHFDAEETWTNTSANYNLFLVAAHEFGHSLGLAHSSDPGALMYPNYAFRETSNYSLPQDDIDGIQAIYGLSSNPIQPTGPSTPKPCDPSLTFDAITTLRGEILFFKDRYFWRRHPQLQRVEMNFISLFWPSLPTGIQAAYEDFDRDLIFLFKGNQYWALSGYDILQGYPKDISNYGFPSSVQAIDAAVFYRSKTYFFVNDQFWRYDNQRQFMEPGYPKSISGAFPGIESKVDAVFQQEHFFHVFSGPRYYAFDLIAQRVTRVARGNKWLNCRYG

Series [16] concerns the target T1, Disintegrin and metalloproteinase domain-containing protein 17. The experiment in a line: Inhibition of ADAM17 in human A549 cells assessed as inhibition of PMA-stimulated heregulin shedding at 40 uM incubated for 1 hr followed by PMA stimulation measured after 1 hr. The format is cell-based. The method in brief: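 Heregulin shedding in A549 cells, with all compounds tested at 40 μM.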

Series [17] has as its target T7, Matrix metalloproteinase-9. In words: Inhibition of MMP9 (unknown origin) using Mca-KLPGL-Dnp-AR as substrate preincubated for 30 mins followed by substrate addition measured after 1 hr by fluorescence assay. The method in brief: as §4
For series [18], the target named is T1, Disintegrin and metalloproteinase domain-containing protein 17. In words: Inhibition of ADAM17 (unknown origin) at 100 uM preincubated for 30 mins followed by substrate addition measured every 30 mins for 2 hrs by fluorescence assay relative to control. The method in brief: as §3
The target is the same in series [19]. The experiment in a line: Inhibition of ADAM17 in human A549 cells assessed as effect on PMA-stimulated TGFalpha shedding up to 100 uM preincubated for 1 hr followed by PMA stimulation measured after 1 hr by ELISA. The format is cell-based. The method in brief: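 TGFα shedding from PMA-treated A549 cells tested up to 100 μM. Marimastat at 10 μM served as control, with a non-PMA-treated control included; soluble TGFα measured in the supernatant.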

The target in series [20] is T2, Disintegrin and metalloproteinase domain-containing protein 10 (Homo sapiens). The experiment in a line: Inhibition of ADAM10 in HTSMC assessed as inhibition of constitutive release of fractalkine/CX3CL1 at 10 uM preincubated for 30 mins measured after 4 to 24 hrs by ELISA.
Series [21] addresses T1, Disintegrin and metalloproteinase domain-containing protein 17. In words: Inhibition of ADAM17 in HTSMC assessed as inhibition of LPS-stimulated IL-8 shedding at 10 uM preincubated for 30 mins followed by LPS challenge measured after 4 to 24 hrs by ELISA. The method in brief: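 HTSMCs stimulated with LPS for IL-8 release; compounds at 10 μM. Mean ± SEM, n = 3 from three independent experiments; one-way ANOVA with Dunnett post hoc test.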

The next series relates to MDA-MB-231. The experiment in a line: Cytotoxicity against human MDA-MB-231 cells assessed as inhibition of cell viability up to 33 uM after 72 hrs by CellTiter-Glo assay. The note with it: mda-mb-231, 72 h. In kind it is cell-based.
In the next series the test system is HepG2. In words: Cytotoxicity against human HepG2 cells assessed as inhibition of cell viability up to 33 uM after 72 hrs by CellTiter-Glo assay. In kind it is cell-based. The following applies: hepg2, 72 h.
Series [22] deals with T2, Disintegrin and metalloproteinase domain-containing protein 10 (Homo sapiens). In words: Inhibition of ADAM10 in human A549 cells assessed as inhibition of betacellulin shedding at 40 uM after 1 hr by ELISA. In kind it is cell-based. The method in brief:
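A549 cells were tested for betacellulin shedding at 40 μM, with Marimastat at 10 μM as control.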

Series [23] has as its target T4, Matrix metalloproteinase-14. In words: Inhibition of MMP14 (unknown origin) using Mca-KLPGL-Dnp-AR as substrate at 100 uM preincubated for 30 mins followed by substrate addition measured after 1 hr by fluorescence assay relative to control.
Series [24] deals with T2, Disintegrin and metalloproteinase domain-containing protein 10 (Homo sapiens). In words: Inhibition of ADAM10 in HTSMC assessed as inhibition of PMA-stimulated release of CXCL16 at 10 uM preincubated for 30 mins followed by PMA challenge measured after 4 to 24 hrs by ELISA.
The target is the same in series [25]. The following applies: A549, 10 uM.

T7 sequence (P14780 whole entry): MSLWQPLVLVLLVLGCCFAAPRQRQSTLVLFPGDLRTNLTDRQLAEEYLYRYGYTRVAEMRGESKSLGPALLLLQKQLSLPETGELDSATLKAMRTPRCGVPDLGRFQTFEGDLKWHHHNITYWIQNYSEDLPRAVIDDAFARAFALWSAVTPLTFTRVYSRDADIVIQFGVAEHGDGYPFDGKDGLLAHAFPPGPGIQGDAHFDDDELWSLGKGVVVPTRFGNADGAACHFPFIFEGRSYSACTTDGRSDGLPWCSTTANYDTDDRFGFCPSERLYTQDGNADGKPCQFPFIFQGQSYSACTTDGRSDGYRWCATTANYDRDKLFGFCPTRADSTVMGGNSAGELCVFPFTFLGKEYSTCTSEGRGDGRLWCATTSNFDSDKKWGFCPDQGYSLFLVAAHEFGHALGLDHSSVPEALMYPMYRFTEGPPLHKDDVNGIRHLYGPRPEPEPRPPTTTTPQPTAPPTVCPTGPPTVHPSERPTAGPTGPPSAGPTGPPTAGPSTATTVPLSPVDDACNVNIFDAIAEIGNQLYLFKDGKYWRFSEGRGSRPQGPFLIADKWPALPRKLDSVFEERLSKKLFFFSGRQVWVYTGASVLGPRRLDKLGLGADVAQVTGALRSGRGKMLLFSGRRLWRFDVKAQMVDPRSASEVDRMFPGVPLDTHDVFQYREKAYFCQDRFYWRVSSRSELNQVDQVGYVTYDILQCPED
T1 sequence (P78536 whole entry, the tested form may be a part): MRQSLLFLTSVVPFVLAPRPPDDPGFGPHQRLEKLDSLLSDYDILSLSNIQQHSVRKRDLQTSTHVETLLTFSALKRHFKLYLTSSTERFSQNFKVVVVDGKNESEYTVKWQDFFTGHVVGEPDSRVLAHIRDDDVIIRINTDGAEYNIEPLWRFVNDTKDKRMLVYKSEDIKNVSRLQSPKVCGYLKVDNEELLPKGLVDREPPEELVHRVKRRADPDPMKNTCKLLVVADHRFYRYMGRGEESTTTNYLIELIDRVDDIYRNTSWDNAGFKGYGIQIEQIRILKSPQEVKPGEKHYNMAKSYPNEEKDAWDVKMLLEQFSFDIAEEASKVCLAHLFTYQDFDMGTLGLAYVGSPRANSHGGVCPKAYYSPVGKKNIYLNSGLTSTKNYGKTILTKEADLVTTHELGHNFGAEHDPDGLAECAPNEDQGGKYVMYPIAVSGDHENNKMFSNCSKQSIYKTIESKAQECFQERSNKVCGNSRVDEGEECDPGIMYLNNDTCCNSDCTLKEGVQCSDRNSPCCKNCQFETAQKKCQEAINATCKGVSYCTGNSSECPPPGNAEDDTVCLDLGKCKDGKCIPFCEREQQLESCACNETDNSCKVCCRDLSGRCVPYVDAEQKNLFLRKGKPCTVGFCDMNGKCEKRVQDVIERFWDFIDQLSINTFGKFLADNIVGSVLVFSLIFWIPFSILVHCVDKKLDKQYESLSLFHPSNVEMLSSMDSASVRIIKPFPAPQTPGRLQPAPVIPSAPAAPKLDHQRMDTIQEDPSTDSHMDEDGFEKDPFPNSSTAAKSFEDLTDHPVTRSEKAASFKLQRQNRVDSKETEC

The term pIC50 denotes the negative decadic logarithm of the IC50, by convention in mol/L. The term inhibition denotes the percentage by which the read-out fell short of the control. For `CCC[C@H]1CNC(=O)C(=O)N1C[C@@H]1CCCN1C[C@@H](CC1CCCCC1)N1C[C@H](Cc2ccccc2)N(CCc2ccccc2)C(=O)C1=O`, the pIC50 is 4.55 in series [1]; 5.37 in series [5]; less than 4.00 in series [6]; less than 4.00 in series [9]; less than 4.00 in series [10]; less than 4.00 at Neutrophil collagenase [12]. In series [17], this compound gave a pIC50 of less than 4.00. Also, the inhibition in series [2] came to 0%; in series [3], 0%; in [4] it was 0%; in [7], 38%; in [11], 0%; in [13] it was 60%. The inhibition in series [14] was 0%; on Neutrophil collagenase [15], 0%; in series [16], 28%; in [18], 100%; in [19], 0%. For the same compound, the Activity result (in series [8]; in the series on A549) was “Non-toxic” each time.
As to `O=C1NC[C@H](Cc2ccccc2)N(C[C@@H]2CCCN2C[C@H](Cc2ccccc2)N2C[C@H](Cc3ccc(O)cc3)N(CCC34CC5CC(CC(C5)C3)C4)C(=O)C2=O)C1=O`, the inhibition in [20] was found to be 0%; in series [3] it was 0%; in series [21], 62%; in series [11] it was 0%; in series [22] it was 0%; in [13] it was 44%. The inhibition in series [23] is 0%; in series [14], 0%; on Neutrophil collagenase [15], 0%; in series [16] it was 0%; in series [18], 100%; in series [24], 0%. Also, the inhibition in series [19] came to 0%. The pIC50 in series [5] was 4.96; in series [6] it was less than 4.00; in series [9], less than 4.00; in [10] it was less than 4.00; on Neutrophil collagenase [12], less than 4.00; in series [17] it was less than 4.00. Besides, the Activity entry (with MDA-MB-231; in the series with HepG2; in [8]; in the series on A549) was “Non-toxic” in each case.
For the compound `CNC(=O)[C@@H](NC(=O)[C@H](CC(C)C)[C@H](O)C(=O)NO)C(C)(C)C`, the inhibition result in series [25] was “Active”.
